Data from ChEMBL document CHEMBL1177711, “Novel quinolizidinyl derivatives as antiarrhythmic agents: 2. Further investigation” (J Med Chem, 2010).

Test system: Aorta
Test: Vasorelaxant activity in potassium depolarized guinea pig aortic strip assessed as inhibition of calcium-induced contraction at 100 uM
Assay type: functional
Conditions: Cavia porcellus
In the case of `Cc1cc(C)c(NC(=O)C[C@@H]2CCCN3CCCC[C@H]23)c(C)c1`, the inhibition at 100 µM is reported as 2%.
With `Cc1cccc(C)c1NCCSC[C@@H]1CCCN2CCCC[C@H]12` the inhibition at 100 µM was 34%.
In the case of `O=C(C[C@@H]1CCCN2CCCC[C@H]12)Nc1c(Cl)cccc1Cl`, the inhibition at 100 µM is reported as 6%.

Test system: not listed separately
Test: Antiarrhythmic activity in sinusoidal alternating current-induced guinea pig left atrium assessed as increase in current strength at which extra beats occur at 50 uM measured every 30 mins
Assay type: functional, Cavia porcellus, Cardiac atrium
Conditions: not given
Summary of the method: (§1)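 Isolated guinea pig left atria, electrically driven at 1 Hz, were exposed to sinusoidal alternating current to induce arrhythmia. The read-out was the rise in the ac-arrhythmia threshold over concentrations up to 100 μM.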
Work on `Cc1cc(C)c(NC(=O)C[C@@H]2CCCN3CCCC[C@H]23)c(C)c1` yielded an Activity of 49%.
For `O=C(C[C@@H]1CCCN2CCCC[C@H]12)Nc1c(Cl)cccc1Cl`, the Activity was 32%.

Test system: not listed separately
Test: Negative chronotropic activity against potassium-induced contraction in guinea pig left atrium assessed as decrease atrial rate at 10 uM relative to control
Assay type: functional, Cavia porcellus, Cardiac atrium
Parameters: scale not given: the % may be the effect or the level left
Conditions: not given
For `Cc1cccc(C)c1NCCSC[C@@H]1CCCN2CCCC[C@H]12`, the Activity was 62%.

Test system: not listed separately
Test: Cardioprotective effect in Langendorff perfused guinea pig spontaneously beating […] assessed as intraventicular conduction time at 0.1 uM (RVb = 19 to 24 +/- 1 to 2 ms)
Assay type: functional
Conditions: Cavia porcellus
Summary of the method: (§2)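 Whole guinea pig hearts were Langendorff-perfused and their ECG recorded at graded concentrations. Intervals read were PR (atrioventricular conduction time), QT (ventricular action potential duration) and QRS (intraventricular conduction time).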
`Cc1cccc(C)c1NCCSC[C@@H]1CCCN2CCCC[C@H]12` showed an intraventricular conduction time of 24 ms.

Test system: Heart
Test: Cardioprotective effect in Langendorff perfused guinea pig spontaneously beating […] assessed as heart rat at 0.01 uM (RVb = 175 to 190 +/- 5 to 11 bpm)
Assay type: functional, Cavia porcellus
Conditions: not given
Molecule `Cc1cccc(C)c1NCCSC[C@@H]1CCCN2CCCC[C@H]12` has an Activity of 185 bpm.

Test system: not listed separately
Test: Antiarrhythmic activity in sinusoidal alternating current-induced guinea pig left atrium assessed as increase in current strength at which extra beats occur measured every 30 mins
Assay type: functional, tissue-based
Conditions: Cavia porcellus, Cardiac atrium, 0.5 h
Summary of the method: as §1
Work on `Cc1cccc(C)c1NCCSC[C@@H]1CCCN2CCCC[C@H]12` yielded an EC50 of 310 nM.

Test system: not listed separately
Test: Cardioprotective effect in Langendorff perfused guinea pig spontaneously beating […] assessed as duration of ventricular action potential at 0.1 uM (RVb = 140 to 161 +/- 2 to 8 ms)
Assay type: functional, Cavia porcellus, Cardiac ventricle
Conditions: not given
Summary of the method: as §2
For `Cc1cccc(C)c1NCCSC[C@@H]1CCCN2CCCC[C@H]12`, the Activity was 168 ms.

Test system: not listed separately
Test: Cardioprotective effect in Langendorff perfused guinea pig spontaneously beating […] assessed as atrioventicular conduction time at 10 uM (RVb = 50 to 55 +/- 1 to 4 ms)
Assay type: functional
Conditions: Cavia porcellus
Summary of the method: as §2
In the case of `Cc1cccc(C)c1NCCSC[C@@H]1CCCN2CCCC[C@H]12`, the AV conduction time is reported as 60 ms.

Test system: not listed separately
Test: Cardioprotective effect in Langendorff perfused guinea pig spontaneously beating […] assessed as intraventicular conduction time at 0.01 uM (RVb = 19 to 24 +/- 1 to 2 ms)
Assay type: functional
Conditions: Cavia porcellus
Summary of the method: as §2
`Cc1cccc(C)c1NCCSC[C@@H]1CCCN2CCCC[C@H]12` gave an intraventricular conduction time of 23 ms.

Test system: not listed separately
Test: Cardioprotective effect in Langendorff perfused guinea pig spontaneously beating […] assessed as duration of ventricular action potential at 10 uM (RVb = 140 to 161 +/- 2 to 8 ms)
Assay type: functional, Cavia porcellus, Cardiac ventricle
Conditions: not given
Summary of the method: as §2
Work on `Cc1cccc(C)c1NCCSC[C@@H]1CCCN2CCCC[C@H]12` yielded an Activity of 175 ms.

Test system: Heart
Test: Cardioprotective effect in Langendorff perfused guinea pig spontaneously beating […] assessed as heart rat at 0.001 uM (RVb = 175 to 190 +/- 5 to 11 bpm)
Assay type: functional, Cavia porcellus
Conditions: not given
In the case of `Cc1cccc(C)c1NCCSC[C@@H]1CCCN2CCCC[C@H]12`, the Activity is reported as 186 bpm.

Test system: not listed separately
Test: Cardioprotective effect in Langendorff perfused guinea pig spontaneously beating […] assessed as atrioventicular conduction time at 0.1 uM (RVb = 50 to 55 +/- 1 to 4 ms)
Assay type: functional
Conditions: Cavia porcellus
Summary of the method: as §2
With `Cc1cccc(C)c1NCCSC[C@@H]1CCCN2CCCC[C@H]12` the AV conduction time was 55 ms.

Test system: not listed separately
Test: Cardioprotective effect in Langendorff perfused guinea pig spontaneously beating […] assessed as atrioventicular conduction time at 0.001 uM (RVb = 50 to 55 +/- 1 to 4 ms)
Assay type: functional
Conditions: Cavia porcellus
Summary of the method: as §2
`Cc1cccc(C)c1NCCSC[C@@H]1CCCN2CCCC[C@H]12` showed an AV conduction time of 55 ms.

Test system: Heart
Test: Cardioprotective effect in Langendorff perfused guinea pig spontaneously beating […] assessed as heart rat at 1 uM (RVb = 175 to 190 +/- 5 to 11 bpm)
Assay type: functional, Cavia porcellus
Conditions: not given
For `Cc1cccc(C)c1NCCSC[C@@H]1CCCN2CCCC[C@H]12`, the Activity was 158 bpm.

Test system: not listed separately
Test: Cardioprotective effect in Langendorff perfused guinea pig spontaneously beating […] assessed as atrioventicular conduction time at 1 uM (RVb = 50 to 55 +/- 1 to 4 ms)
Assay type: functional
Conditions: Cavia porcellus
Summary of the method: as §2
In the case of `Cc1cccc(C)c1NCCSC[C@@H]1CCCN2CCCC[C@H]12`, the AV conduction time is reported as 57 ms.

Test system: not listed separately
Test: Cardioprotective effect in Langendorff perfused guinea pig spontaneously beating […] assessed as intraventicular conduction time at 1 uM (RVb = 19 to 24 +/- 1 to 2 ms)
Assay type: functional
Conditions: Cavia porcellus
Summary of the method: as §2
`Cc1cccc(C)c1NCCSC[C@@H]1CCCN2CCCC[C@H]12` gave an intraventricular conduction time of 25 ms.

Test system: not listed separately
Test: Negative inotropic activity against potassium-induced contraction in guinea pig left atrium assessed as decrease in developed tension at 10 uM relative to control
Assay type: functional, Cavia porcellus, Cardiac atrium
Parameters: scale not given: the % may be the effect or the level left
Conditions: not given
Work on `Cc1cccc(C)c1NCCSC[C@@H]1CCCN2CCCC[C@H]12` yielded an Activity of 37%.

Test system: not listed separately
Test: Negative inotropic activity against potassium-induced contraction in guinea pig left atrium assessed as decrease in developed tension at 0.1 uM relative to control
Assay type: functional, Cavia porcellus, Cardiac atrium
Parameters: scale not given: the % may be the effect or the level left
Conditions: not given
`Cc1cc(C)c(NC(=O)C[C@@H]2CCCN3CCCC[C@H]23)c(C)c1` gave an Activity of 54%.

Test system: not listed separately
Test: Cardioprotective effect in Langendorff perfused guinea pig spontaneously beating […] assessed as duration of ventricular action potential at 0.01 uM (RVb = 140 to 161 +/- 2 to 8 ms)
Assay type: functional, Cavia porcellus, Cardiac ventricle
Conditions: not given
Summary of the method: as §2
In the case of `Cc1cccc(C)c1NCCSC[C@@H]1CCCN2CCCC[C@H]12`, the Activity is reported as 162 ms.

Test system: Heart
Test: Cardioprotective effect in Langendorff perfused guinea pig spontaneously beating […] assessed as heart rat at 10 uM (RVb = 175 to 190 +/- 5 to 11 bpm)
Assay type: functional, Cavia porcellus
Conditions: not given
Molecule `Cc1cccc(C)c1NCCSC[C@@H]1CCCN2CCCC[C@H]12` has an Activity of 142 bpm.

Test system: not listed separately
Test: Negative inotropic activity against potassium-induced contraction in guinea pig left atrium assessed as decrease in developed tension
Assay type: functional, tissue-based
Conditions: Cavia porcellus, Cardiac atrium
For `Cc1cc(C)c(NC(=O)C[C@@H]2CCCN3CCCC[C@H]23)c(C)c1`, the EC50 was 10 nM.
`O=C(C[C@@H]1CCCN2CCCC[C@H]12)Nc1c(Cl)cccc1Cl` gave an EC50 of 100 nM.

Test system: not listed separately
Test: Cardioprotective effect in Langendorff perfused guinea pig spontaneously beating […] assessed as duration of ventricular action potential at 0.001 uM (RVb = 140 to 161 +/- 2 to 8 ms)
Assay type: functional, Cavia porcellus, Cardiac ventricle
Conditions: not given
Summary of the method: as §2
Molecule `Cc1cccc(C)c1NCCSC[C@@H]1CCCN2CCCC[C@H]12` has an Activity of 160 ms.

Test system: not listed separately
Test: Negative chronotropic activity against potassium-induced contraction in guinea pig left atrium assessed as decrease atrial rate
Assay type: functional, tissue-based
Conditions: Cavia porcellus, Cardiac atrium
With `Cc1cccc(C)c1NCCSC[C@@H]1CCCN2CCCC[C@H]12` the EC50 was 8420 nM.

Test system: not listed separately
Test: Cardioprotective effect in Langendorff perfused guinea pig spontaneously beating […] assessed as intraventicular conduction time at 0.001 uM (RVb = 19 to 24 +/- 1 to 2 ms)
Assay type: functional
Conditions: Cavia porcellus
Summary of the method: as §2
In the case of `Cc1cccc(C)c1NCCSC[C@@H]1CCCN2CCCC[C@H]12`, the intraventricular conduction time is reported as 23 ms.

Test system: not listed separately
Test: Negative chronotropic activity against potassium-induced contraction in guinea pig left atrium assessed as decrease atrial rate at 50 uM relative to control
Assay type: functional, Cavia porcellus, Cardiac atrium
Parameters: scale not given: the % may be the effect or the level left
Conditions: not given
Work on `O=C(C[C@@H]1CCCN2CCCC[C@H]12)Nc1c(Cl)cccc1Cl` yielded an Activity of 15%.

Test system: Heart
Test: Cardioprotective effect in Langendorff perfused guinea pig spontaneously beating […] assessed as heart rat at 0.1 uM (RVb = 175 to 190 +/- 5 to 11 bpm)
Assay type: functional, Cavia porcellus
Conditions: not given
Molecule `Cc1cccc(C)c1NCCSC[C@@H]1CCCN2CCCC[C@H]12` has an Activity of 179 bpm.

Test system: not listed separately
Test: Cardioprotective effect in Langendorff perfused guinea pig spontaneously beating […] assessed as duration of ventricular action potential at 1 uM (RVb = 140 to 161 +/- 2 to 8 ms)
Assay type: functional, Cavia porcellus, Cardiac ventricle
Conditions: not given
Summary of the method: as §2
With `Cc1cccc(C)c1NCCSC[C@@H]1CCCN2CCCC[C@H]12` the Activity was 170 ms.

Test system: not listed separately
Test: Cardioprotective effect in Langendorff perfused guinea pig spontaneously beating […] assessed as atrioventicular conduction time at 0.01 uM (RVb = 50 to 55 +/- 1 to 4 ms)
Assay type: functional
Conditions: Cavia porcellus
Summary of the method: as §2
Molecule `Cc1cccc(C)c1NCCSC[C@@H]1CCCN2CCCC[C@H]12` has an AV conduction time of 55 ms.

Test system: not listed separately
Test: Cardioprotective effect in Langendorff perfused guinea pig spontaneously beating […] assessed as intraventicular conduction time at 10 uM (RVb = 19 to 24 +/- 1 to 2 ms)
Assay type: functional
Conditions: Cavia porcellus
Summary of the method: as §2
Molecule `Cc1cccc(C)c1NCCSC[C@@H]1CCCN2CCCC[C@H]12` has an intraventricular conduction time of 26 ms.

Test system: not listed separately
Test: Antiarrhythmic activity in sinusoidal alternating current-induced guinea pig left atrium assessed as increase in current strength at which extra beats occur at 10 uM measured every 30 mins
Assay type: functional, Cavia porcellus, Cardiac atrium
Conditions: not given
Summary of the method: as §1
With `Cc1cccc(C)c1NCCSC[C@@H]1CCCN2CCCC[C@H]12` the Activity was 129%.
